From ChEMBL document CHEMBL1138564, “Microwave-induced synthesis and anti-microbial activities of 7,10,11,12-tetrahydrobenzo[c]acridin-8(9H)-one derivatives” (2009)
In brackets after ≈: the same amount, converted by molar mass. Activity calls are given as the source filed them. The rule behind the calls is not given here.

What was measured:
Pseudomonas aeruginosa [1] = assay: Antimicrobial activity against Pseudomonas aeruginosa NCIM 2200 at 1000 ug/disk after 24 hrs by disk diffusion method; assay type: functional
Method in brief: (§1)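 Disc diffusion on Mueller–Hinton agar. 100 µl of bacterial suspension at 10⁸ CFU/ml is spread on the plate. Discs carry test compounds at two loadings, dissolved in DMSO; DMSO alone serves as negative control. Ofloxacin disc is the positive reference. Plates are incubated at 37 °C for 24 h, and the inhibition zone diameter is measured.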

Bacillus subtilis [2] = assay: Antimicrobial activity against Bacillus subtilis NCIM 2063 after 24 hrs by serial dilution method; assay type: functional; settings: NCIM 2063, 24 h
Method in brief: (§2)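 Broth dilution MIC in nutrient broth, run only for organisms found sensitive in disc diffusion. Compounds are two-fold serially diluted in 1 ml sterile broth per tube, spanning 3.9 to 1000. Inoculated tubes are incubated at 37 °C for 24 h.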

Rhodotorula mucilaginosa [3] = assay: Antimicrobial activity against Rhodotorula rubra NCIM 3174 after 72 hrs by serial dilution method; assay type: functional; settings: NCIM 3174, 72 h
Method in brief: (§3)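 MIC by broth dilution in Sabouraud's dextrose broth, run only on fungi found sensitive in the disc assay. Twofold serial dilutions were made in 1 ml broth per tube, covering 3.9 to 1000. Inoculated tubes were incubated at 27 °C for 72 h.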

Aspergillus flavus [4] = assay: Antimicrobial activity against Aspergillus flavus NCIM 902 after 72 hrs by serial dilution method; assay type: functional; settings: NCIM 535, 72 h, in the assay text read “NCIM 535” for “NCIM 902”
Method in brief: (§4)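 MIC by broth dilution in Sabouraud's dextrose broth, only for fungi sensitive in disc diffusion. Two-fold serial dilutions of compounds are made in 1 ml broth per tube, range 3.9 to 1000. Inoculated tubes are incubated at 27 °C for 72 h.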

Bacillus subtilis [5] = assay: Antimicrobial activity against Bacillus subtilis NCIM 2063 at 1000 ug/disk after 24 hrs by disk diffusion method; assay type: functional; settings: NCIM 2063, 24 h, read-out: DIZ; method in brief: as §1
Trichoderma viride [6] = assay: Antimicrobial activity against Trichoderma viride NCIM 1195 at 500 ug/disk after 72 hrs by disk diffusion method; assay type: functional; settings: NCIM 1195, 72 h, read-out: DIZ
Method in brief: (§5)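 Fungal disc diffusion. 100 µl of suspension at 10⁶ CFU/ml was spread on Sabouraud's dextrose agar. Discs carrying test compound in DMSO were applied, with a DMSO-only disc as negative control. Plates were incubated at 27 °C for 72 h, and the zone of inhibition diameter was measured.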

Bacillus cereus [7] = assay: Antimicrobial activity against Bacillus cereus NCIM 2155 at 1000 ug/disk after 24 hrs by disk diffusion method; assay type: functional; settings: NCIM 2155, 24 h, read-out: DIZ; method in brief: as §1
Penicillium chrysogenum = assay: Antimicrobial activity against Penicillium chrysogenum NCIM 707 at 500 ug/disk after 72 hrs by disk diffusion method; assay type: functional
Method in brief: (§6)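 Disc diffusion on Sabouraud's dextrose agar. 100 µl of fungal suspension at 10⁶ CFU/ml is spread on the plate. Discs carry test compounds at two loadings in DMSO; DMSO alone is the negative control. Clotrimazole disc is the positive reference. Plates are incubated at 27 °C for 72 h, and the zone of inhibition diameter is measured.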

Aliivibrio fischeri [8] = assay: Antimicrobial activity against Vibrio fischeri NCIM 2154 at 500 ug/disk after 24 hrs by disk diffusion method; assay type: functional; settings: NCIM 2154, 24 h, read-out: DIZ
Method in brief: (§7)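 Disc diffusion. 100 µl of bacterial suspension at 10⁸ CFU/ml was spread on Mueller–Hinton agar. Discs loaded with test compound dissolved in DMSO were placed on the lawn, with a DMSO-only disc as negative control. Plates were incubated at 37 °C for 24 h, and the inhibition zone diameter was measured.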

Aliivibrio fischeri [9] = assay: Antimicrobial activity against Vibrio fischeri NCIM 2154 at 1000 ug/disk after 24 hrs by disk diffusion method; assay type: functional; settings: NCIM 2154, 24 h, read-out: DIZ; method in brief: as §7
[10] = system: Rhodococcus corynebacterioides; assay: Antimicrobial activity against Corynebacterium rubrum NCIM 2252 at 1000 ug/disk after 24 hrs by disk diffusion method; assay type: functional; settings: Rhodococcoides corynebacterioides; method in brief: as §1
Aspergillus flavus [11] = assay: Antimicrobial activity against Aspergillus flavus NCIM 902 at 1000 ug/disk after 72 hrs by disk diffusion method; assay type: functional; settings: NCIM 902, 72 h, read-out: DIZ; method in brief: as §6
Aspergillus fumigatus [12] = assay: Antimicrobial activity against Aspergillus fumigatus NCIM 902 at 500 ug/disk after 72 hrs by disk diffusion method; assay type: functional; method in brief: as §6
[13] = system: Rhodococcus corynebacterioides; assay: Antimicrobial activity against Corynebacterium rubrum NCIM 2252 at 500 ug/disk after 24 hrs by disk diffusion method; assay type: functional; settings: Rhodococcoides corynebacterioides; method in brief: as §1
Trichoderma viride [14] = assay: Antimicrobial activity against Trichoderma viride NCIM 1195 at 1000 ug/disk after 72 hrs by disk diffusion method; assay type: functional; settings: NCIM 1195, 72 h, read-out: DIZ; method in brief: as §5
Pseudomonas aeruginosa [15] = assay: Antimicrobial activity against Pseudomonas aeruginosa NCIM 2200 at 500 ug/disk after 24 hrs by disk diffusion method; assay type: functional; method in brief: as §7
Rhodotorula mucilaginosa [16] = assay: Antimicrobial activity against Rhodotorula rubra NCIM 3174 at 500 ug/disk after 72 hrs by disk diffusion method; assay type: functional; settings: NCIM 3174, 72 h, read-out: DIZ; method in brief: as §5
Salmonella typhimurium = assay: Antimicrobial activity against Salmonella Typhimurium NCIM 2501 at 500 ug/disk after 24 hrs by disk diffusion method; assay type: functional, Salmonella enterica subsp. enterica serovar Typhimurium; settings: Salmonella enterica, NCIM 2501, 24 h; read-out: DIZ; method in brief: as §7
Proteus vulgaris [17] = assay: Antimicrobial activity against Proteus vulgaris NCIM 2027 at 1000 ug/disk after 24 hrs by disk diffusion method; assay type: functional; method in brief: as §1
Staphylococcus = assay: Antimicrobial activity against Staphylococcus albus NCIM 2178 at 500 ug/disk after 24 hrs by disk diffusion method; assay type: functional; method in brief: as §7
Aspergillus parasiticus [18] = assay: Antimicrobial activity against Aspergillus parasiticus NCIM 904 after 72 hrs by serial dilution method; assay type: functional; settings: NCIM 904, 72 h; method in brief: as §4
Rhodotorula mucilaginosa [19] = assay: Antimicrobial activity against Rhodotorula rubra NCIM 3174 at 1000 ug/disk after 72 hrs by disk diffusion method; assay type: functional; settings: NCIM 3174, 72 h, read-out: DIZ; method in brief: as §5
Klebsiella aerogenes [20] = assay: Antimicrobial activity against Klebsiella aerogenes NCIM 2239 at 1000 ug/disk after 24 hrs by disk diffusion method; assay type: functional; settings: NCIM 2239, 24 h, read-out: DIZ; method in brief: as §1
Escherichia coli [21] = assay: Antimicrobial activity against Escherichia coli NCIM 2065 at 500 ug/disk after 24 hrs by disk diffusion method; assay type: functional; settings: NCIM 2065, 24 h, read-out: DIZ; method in brief: as §1
Bacillus cereus [22] = assay: Antimicrobial activity against Bacillus cereus NCIM 2155 at 500 ug/disk after 24 hrs by disk diffusion method; assay type: functional; settings: NCIM 2155, 24 h, read-out: DIZ; method in brief: as §1
Escherichia coli [23] = assay: Antimicrobial activity against Escherichia coli NCIM 2065 after 24 hrs by serial dilution method; assay type: functional; settings: NCIM 2065, 24 h; method in brief: as §2
Lipomyces lipofer = assay: Antimicrobial activity against Lipomyces lipofer NCIM 3252 at 500 ug/disk after 72 hrs by disk diffusion method; assay type: functional; method in brief: as §6
Aspergillus parasiticus [24] = assay: Antimicrobial activity against Aspergillus parasiticus NCIM 904 at 1000 ug/disk after 72 hrs by disk diffusion method; assay type: functional; settings: NCIM 904, 72 h, read-out: DIZ; method in brief: as §6
Aspergillus fumigatus [25] = assay: Antimicrobial activity against Aspergillus fumigatus NCIM 902 at 1000 ug/disk after 72 hrs by disk diffusion method; assay type: functional; settings: NCIM 902, 72 h, read-out: DIZ; method in brief: as §6
Klebsiella aerogenes [26] = assay: Antimicrobial activity against Klebsiella aerogenes NCIM 2239 at 500 ug/disk after 24 hrs by disk diffusion method; assay type: functional; method in brief: as §1
Trichoderma viride [27] = assay: Antimicrobial activity against Trichoderma viride NCIM 1195 after 72 hrs by serial dilution method; assay type: functional; settings: NCIM 1195, 72 h; method in brief: as §3
Proteus vulgaris [28] = assay: Antimicrobial activity against Proteus vulgaris NCIM 2027 at 500 ug/disk after 24 hrs by disk diffusion method; assay type: functional; method in brief: as §1

MIC (Bacillus subtilis [2]) [µg/mL] | MIC (Rhodotorula mucilaginosa [3]) [µg/mL] | MIC (Aspergillus flavus [4]) [µg/mL] | MIC (Aspergillus parasiticus [18]) [µg/mL] | SMILES | diameter of the inhibition zone (DIZ) (Pseudomonas aeruginosa [1]) | zone of inhibition at 1000 µg/disc (Bacillus subtilis [5]) [mm] | zone of inhibition at 500 µg/disc (Trichoderma viride [6]) [mm] | zone of inhibition at 1000 µg/disc (Bacillus cereus [7]) [mm] | zone of inhibition at 500 µg/disc (Aliivibrio fischeri [8]) [mm] | zone of inhibition at 1000 µg/disc (Aliivibrio fischeri [9]) [mm] | zone of inhibition at 1000 µg/disc (Aspergillus flavus [11]) [mm] | diameter of the inhibition zone (DIZ) (Aspergillus fumigatus [12]) | zone of inhibition at 1000 µg/disc (Trichoderma viride [14]) [mm] | diameter of the inhibition zone (DIZ) (Pseudomonas aeruginosa [15]) | zone of inhibition at 500 µg/disc (Rhodotorula mucilaginosa [16]) [mm] | zone of inhibition at 500 µg/disc (Salmonella typhimurium) [mm] | diameter of the inhibition zone (DIZ) (Proteus vulgaris [17]) | diameter of the inhibition zone (DIZ) (Staphylococcus) | zone of inhibition at 1000 µg/disc (Rhodotorula mucilaginosa [19]) [mm] | zone of inhibition at 1000 µg/disc (Klebsiella aerogenes [20]) [mm] | also measured
62.5 (≈ 161 µM) | 62.5 (≈ 161 µM) | 62.5 (≈ 161 µM) | 31.2 (≈ 80.4 µM) | CC1(C)CC(=O)C2=C(C1)Nc1c(ccc3ccccc13)C2c1cccc(Cl)c1 (centres undefined) | inactive | 9 | 10 | 10 | 7 | 9 | 10 | inactive | 13 | inactive | 7 | 8 | inactive | inactive | 9 | 9 | zone of inhibition at 500 µg/disc (Penicillium chrysogenum; NCIM 707, 72 h, read-out: DIZ): 7 mm; zone of inhibition at 1000 µg/disc ([10]; NCIM 2252, 24 h, read-out: DIZ): 8 mm; zone of inhibition at 500 µg/disc ([13]; NCIM 2252, 24 h, read-out: DIZ): 7 mm; zone of inhibition at 500 µg/disc (Escherichia coli [21]): 7 mm; zone of inhibition at 500 µg/disc (Bacillus cereus [22]): 9 mm; MIC (Escherichia coli [23]): 125 µg/mL (≈ 322 µM); diameter of the inhibition zone (DIZ) (Lipomyces lipofer): inactive; zone of inhibition at 1000 µg/disc (Aspergillus parasiticus [24]): 12 mm; zone of inhibition at 1000 µg/disc (Aspergillus fumigatus [25]): 9 mm; diameter of the inhibition zone (DIZ) (Klebsiella aerogenes [26]): inactive; MIC (Trichoderma viride [27]): 15.6 µg/mL (≈ 40.2 µM); diameter of the inhibition zone (DIZ) (Proteus vulgaris [28]): inactive
62.5 (≈ 161 µM) | 15.6 (≈ 40.2 µM) | 62.5 (≈ 161 µM) | 62.5 (≈ 161 µM) | CC1(C)CC(=O)C2=C(C1)Nc1c(ccc3ccccc13)C2c1ccccc1Cl (centres undefined) | inactive | 8 | 7 | 11 | 7 | 9 | 10 | inactive | 8 | inactive | 10 | 10 | inactive | inactive | 13 | 9 | diameter of the inhibition zone (DIZ) (Penicillium chrysogenum): inactive; diameter of the inhibition zone (DIZ) [10]: inactive; diameter of the inhibition zone (DIZ) [13]: inactive; zone of inhibition at 500 µg/disc (Escherichia coli [21]): 7 mm; zone of inhibition at 500 µg/disc (Bacillus cereus [22]): 8 mm; MIC (Escherichia coli [23]): 125 µg/mL (≈ 322 µM); zone of inhibition at 500 µg/disc (Lipomyces lipofer; NCIM 3252, 72 h, read-out: DIZ): 7 mm; zone of inhibition at 1000 µg/disc (Aspergillus parasiticus [24]): 10 mm; zone of inhibition at 1000 µg/disc (Aspergillus fumigatus [25]): 8 mm; diameter of the inhibition zone (DIZ) (Klebsiella aerogenes [26]): inactive; MIC (Trichoderma viride [27]): 125 µg/mL (≈ 322 µM); diameter of the inhibition zone (DIZ) (Proteus vulgaris [28]): inactive
